Assays:
[1] = (§1) Drug metabolism in human hepatocytes assessed as formation of (2S,3S,4S,5R,6R)-3,4,5-trihydroxy-6-(5-(4-((6-methoxy-1-methyl-1H-benzo[d]imidazol-2-yl)methoxy)benzyl)-2,4-dioxothiazolidin-3-yl)tetrahydro-2H-pyran-2-carboxylic acid at 30 uM after 3 hrs by radio-HPLC/LC-MS/MS analysis; type: ADME, cell-based, Hepatocyte
[2] = target: T1, UDP-glucuronosyltransferase 1A1 (Homo sapiens, UniProt P22309); assay: Activity of human UGT1A1 expressed in microsomes isolated from baculovirus infected insect cell assessed as enzyme-mediated (2S,3S,4S,5R,6R)-6-((1-carboxy-2-(4-((6-methoxy-1-methyl-1H-benzo[d]imidazol-2-yl)methoxy)phenyl)ethylthio)carbonylamino)-3,4,5-trihydroxytetrahydro-2H-pyran-2-carboxylic acid formation at 20 uM after 4 hrs by radio-HPLC/LC-MS/MS analysis in presence of UDPGA; type: ADME
T1 sequence (P22309 whole entry): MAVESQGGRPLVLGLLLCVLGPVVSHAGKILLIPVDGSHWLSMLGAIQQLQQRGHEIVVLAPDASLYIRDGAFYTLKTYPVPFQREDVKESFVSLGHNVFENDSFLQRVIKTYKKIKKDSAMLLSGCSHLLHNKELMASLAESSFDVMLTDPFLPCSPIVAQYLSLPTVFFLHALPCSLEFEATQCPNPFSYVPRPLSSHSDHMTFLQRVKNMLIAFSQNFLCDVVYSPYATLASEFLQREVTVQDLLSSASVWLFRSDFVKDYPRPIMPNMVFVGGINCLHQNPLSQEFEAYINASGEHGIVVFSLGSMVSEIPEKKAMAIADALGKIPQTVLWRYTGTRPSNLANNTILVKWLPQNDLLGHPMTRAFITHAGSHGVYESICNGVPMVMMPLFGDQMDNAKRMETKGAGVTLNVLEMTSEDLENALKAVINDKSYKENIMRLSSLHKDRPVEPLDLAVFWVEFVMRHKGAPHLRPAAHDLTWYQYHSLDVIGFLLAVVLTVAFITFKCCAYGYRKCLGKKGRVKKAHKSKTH
Summary of the method: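 Alamethicin (50 μg/mg protein, 15 min on ice) pretreated expressed human UGT microsomes (1 mg/ml protein) from baculovirus-infected insect cells. Incubation with [¹⁴C]rivoglitazone (20 μM) in 100 mM Tris-HCl (pH 7.5) with 10 mM MgCl₂, started by 5 mM UDPGA, 4 h at 37°C with shaking. UGT insect-cell control supersomes were run alongside. Acetonitrile stop, concentrated supernatant analysed by radio-HPLC, LC-MS and LC-MS/MS.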

[3] = as §1, with “analysis in presence of UDPGA and UDPGA/SAM” for “analysis”; type: ADME, cell-based, Hepatocyte
[4] = target: T2, UDP-glucuronosyltransferase 2B7 (Homo sapiens, UniProt P16662); assay: Activity of human UGT2B7 expressed in microsomes isolated from baculovirus infected insect cell assessed as enzyme-mediated 2-((4-((2,4-dioxothiazolidin-5-yl)methyl)phenoxy)methyl)-1-methyl-1H-benzo[d]imidazol-6-yl hydrogen sulfate formation at 20 uM after 4 hrs by radio-HPLC/LC-MS/MS analysis; type: ADME
T2 sequence (P16662 whole entry): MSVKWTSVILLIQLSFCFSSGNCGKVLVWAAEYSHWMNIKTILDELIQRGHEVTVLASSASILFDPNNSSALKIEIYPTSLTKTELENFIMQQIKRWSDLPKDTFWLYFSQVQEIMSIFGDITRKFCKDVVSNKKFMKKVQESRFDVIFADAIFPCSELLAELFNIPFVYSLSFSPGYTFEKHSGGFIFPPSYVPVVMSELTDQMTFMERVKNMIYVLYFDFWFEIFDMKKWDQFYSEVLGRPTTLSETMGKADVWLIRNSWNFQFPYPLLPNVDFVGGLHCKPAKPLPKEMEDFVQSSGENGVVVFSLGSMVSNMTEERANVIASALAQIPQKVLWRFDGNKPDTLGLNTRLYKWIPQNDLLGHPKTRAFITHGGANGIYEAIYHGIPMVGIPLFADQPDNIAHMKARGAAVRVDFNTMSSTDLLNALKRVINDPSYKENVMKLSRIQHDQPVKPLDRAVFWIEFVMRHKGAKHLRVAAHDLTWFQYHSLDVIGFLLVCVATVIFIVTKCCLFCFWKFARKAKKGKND

[5] = target: T3, UDP-glucuronosyltransferase 1A6 (Homo sapiens, UniProt P19224); assay: Activity of human UGT1A6 expressed in microsomes isolated from baculovirus infected insect cell assessed as enzyme-mediated (2S,3S,4S,5R,6R)-3,4,5-trihydroxy-6-(5-(4-((6-methoxy-1-methyl-1H-benzo[d]imidazol-2-yl)methoxy)benzyl)-2,4-dioxothiazolidin-3-yl)tetrahydro-2H-pyran-2-carboxylic acid formation at 20 uM after 4 hrs by radio-HPLC/LC-MS/MS analysis in presence of UDPGA; type: ADME
T3 sequence (P19224 whole entry): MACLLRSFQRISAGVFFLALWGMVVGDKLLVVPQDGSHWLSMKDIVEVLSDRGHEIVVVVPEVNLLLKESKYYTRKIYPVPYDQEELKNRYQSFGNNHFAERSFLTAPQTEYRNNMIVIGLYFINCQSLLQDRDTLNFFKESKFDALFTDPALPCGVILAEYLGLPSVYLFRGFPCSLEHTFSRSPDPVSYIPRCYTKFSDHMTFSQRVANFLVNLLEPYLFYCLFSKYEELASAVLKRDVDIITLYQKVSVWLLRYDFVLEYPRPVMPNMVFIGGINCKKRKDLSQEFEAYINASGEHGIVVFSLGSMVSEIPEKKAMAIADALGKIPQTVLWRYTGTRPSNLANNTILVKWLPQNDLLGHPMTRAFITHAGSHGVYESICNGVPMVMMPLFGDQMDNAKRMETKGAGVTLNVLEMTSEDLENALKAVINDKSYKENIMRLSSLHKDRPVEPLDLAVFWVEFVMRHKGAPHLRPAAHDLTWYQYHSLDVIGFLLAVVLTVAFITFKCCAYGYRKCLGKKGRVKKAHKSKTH

Drug metabolism [1]: metabolite_detected
Drug metabolism [2]: metabolite_not_detected
Drug metabolism [3]: metabolite_detected
Drug metabolism [4]: metabolite_not_detected
Drug metabolism [5]: metabolite_not_detected
SMILES: COc1ccc2nc(COc3ccc(C[14CH]4SC(=O)NC4=O)cc3)n(C)c2c1.Cl (racemic)

From ChEMBL document CHEMBL3526048, “In vitro metabolism of rivoglitazone, a novel peroxisome proliferator-activated receptor γ agonist, in rat, monkey, and human liver microsomes and freshly isolated hepatocytes” (Drug Metab Dispos, 2011)
